A selection: hits, their analogues and other compounds. The true share with any hit is near 4.5%.
TAAR1 antag – antagonists of human TAAR1; CHO RD-HGA16 TAAR1, Fluo-8 calcium fluorescence, antagonist; inhibition, % at 3 µM; Q96RJ0; AID 624466; 1.5% of 360,000 active;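 active = inhibition above a per-plate cutoff, the mean inhibition of test compounds on that plate plus 3 SD, cut at about 49% in these data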;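 note: 0% = DMSO plus EC80 beta-PEA response and 100% = DMSO alone without agonist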
Target sequence (Q96RJ0 whole entry, looked up): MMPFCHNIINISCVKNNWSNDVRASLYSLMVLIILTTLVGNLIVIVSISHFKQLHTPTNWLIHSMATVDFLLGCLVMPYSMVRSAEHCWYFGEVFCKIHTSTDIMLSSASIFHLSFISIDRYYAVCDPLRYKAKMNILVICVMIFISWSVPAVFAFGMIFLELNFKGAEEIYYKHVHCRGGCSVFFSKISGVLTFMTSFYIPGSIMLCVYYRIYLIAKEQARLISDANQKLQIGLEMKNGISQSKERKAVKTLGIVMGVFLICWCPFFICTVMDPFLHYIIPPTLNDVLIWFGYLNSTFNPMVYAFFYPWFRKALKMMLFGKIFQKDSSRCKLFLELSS
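System: CHO RD-HGA16 cells bearing hTAAR1. Reagent: EC80 β-phenethylamine stimulus. Schedule: seeding 17-24 h prior, 75-min 37 °C, 30-min RT dye loading. Signal: Fluo-8 intracellular calcium dye fluorescence, real-time kinetic reads. Read-out: % inhibition from peak post-agonist over basal fluorescence ratio. Benchmarks: vehicle wells and EC80 agonist wells. Replicates: n of 1.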
GPR7 antagonist – human neuropeptides B/W receptor 1 antagonism; P48145; GPR7-expressing cells, fluorescence antagonist assay; inhibition, % at 4.4 µM; 1.1% of 290,000 active; in the data active = inhibition above about 16%, passing the limit was not always enough;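 note: cells stimulated with the agonist NPW; 0% = agonist with vehicle and 100% = vehicle without agonist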
TAAR1 agonist – agonists of human TAAR1 | AID 624467 | 0.99% of 360,000 active | CHO RD-HGA16 TAAR1, Fluo-8 calcium fluorescence; vehicle wells 0%, saturating PEA agonist 100% | activation, % at 3 µM | Q96RJ0;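 active = activation above the mean activation of all test compounds in the run plus 3 SD, cut at about 38% in these data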
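Repeats: no replicates (n 1) | Material: CHO-derived RD-HGA16 cells with stable Gα16 and human TAAR1 | Technique: Kinetic Fluo-8 calcium fluorescence | Schedule: 17-24 h seeding, 75 min 37 °C dye, 30 min RT | Evaluation: % activation from peak over basal fluorescence ratio, DMSO-to-PEA scaled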
CHO parental Ca – signal in parental CHO cells, OX1R antagonist counter-screen | parental CHO-K1, ATP-induced calcium, Fluo-8 fluorescence | inhibition, % at 5.6 µM | 0.63% of 330,000 active;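 active = inhibition above that plate's mean sample inhibition plus 3 SD, cut at about 26% in these data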;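 note: 0% = ATP-challenged DMSO wells and 100% = DMSO wells without ATP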
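Assay system – parental CHO cells · Reagent – ATP stimulus · Detection – intracellular calcium via Fluo-8 no-wash fluorescent dye · Evaluation – percent inhibition of ATP-evoked calcium rise, normalized to controls · Controls – ATP wells versus no-ATP DMSO wells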
OX1R antag-1 – OX1R (human) antagonism. O43613. OX1R-expressing cells, FRET antagonist read-out. inhibition, % at 6.6 µM. 1.8% of 330,000 active. AID 485270; in the data active = inhibition mostly above about 38%, no sharp cut-off; inactive = mostly below about 40%;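 note: 0% = agonist challenge alone and 100% = reference antagonist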
Target sequence (O43613 whole entry, looked up): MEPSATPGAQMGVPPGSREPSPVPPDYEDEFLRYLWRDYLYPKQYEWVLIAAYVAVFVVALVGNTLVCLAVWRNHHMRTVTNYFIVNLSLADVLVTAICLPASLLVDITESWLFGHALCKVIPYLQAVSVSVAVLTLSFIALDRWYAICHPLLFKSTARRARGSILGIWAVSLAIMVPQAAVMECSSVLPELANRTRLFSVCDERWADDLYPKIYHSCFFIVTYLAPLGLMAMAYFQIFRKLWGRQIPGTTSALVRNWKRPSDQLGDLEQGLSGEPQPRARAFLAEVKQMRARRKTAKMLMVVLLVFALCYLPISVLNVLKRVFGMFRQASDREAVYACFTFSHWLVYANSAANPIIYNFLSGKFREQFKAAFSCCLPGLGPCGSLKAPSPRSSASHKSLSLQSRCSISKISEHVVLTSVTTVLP
OX1R antag-2 – blocks the human orexin 1 receptor; O43613; CHO/OX1R cells, Fluo-8 calcium fluorescence, orexin A; inhibition, % at 5 µM; 0.43% of 330,000 active; AID 434989;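 active = inhibition above its plate's threshold, mean inhibition of all tested compounds on the plate plus 3 SD, cut at about 37% in these data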;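 note: 0% = orexin A challenge wells and 100% = SB-334867-A antagonist wells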
TAAR1 nonsel count – counter-screen for TAAR1 antagonists: nonselective antagonists | inhibition, % at 3 µM | AID 651780 | shares compounds with TAAR1 antag | 77% of 2,400 active | counterscreen cell line, calcium fluorescence, antagonist mode; in the data active = inhibition above about 22%;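 note: CHO-Ga16 host cells stimulated with ATP at an EC80 level; 0% = agonist EC80 plus vehicle and 100% = vehicle without agonist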
TAAR1 antag conf – human TAAR1 antagonism, confirmed; shares compounds with TAAR1 antag; 40% of 2,400 active; inhibition, % at 3 µM; TAAR1-expressing cells, fluorescence antagonist read-out; in the data active = inhibition above about 49%;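 note: CHO-Ga16 host cells challenged with agonist PEA near its EC80; 0% = agonist at EC80 plus vehicle and 100% = vehicle with no agonist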
Ga16 nonsel ag – nonselective Ga16 agonist in TAAR1 antagonist counter-screen. shares compounds with TAAR1 antag. 18% of 2,400 active. activation, % at 3 µM. AID 651953. Ga16-expressing cells, calcium fluorescence, agonist counterscreen; in the data active = activation above about 12%;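 note: 0% = vehicle wells and 100% = saturating stimulus response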
TAAR1 ag counter – counter-screen for human TAAR1 antagonists: TAAR1 agonists; shares compounds with TAAR1 antag; hTAAR1 cell line, fluorescence activation, agonist mode; activation, % at 3 µM; 2% of 2,400 active; AID 651955; in the data active = activation above about 37%;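 note: CHO cells stably expressing TAAR1 with calcium dye readout; 0% = DMSO vehicle and 100% = full agonist response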
* marks the source's active call; other numbers are inactive results.

Results for COc1ccc(-c2cc(-c3nnc(COC(=O)C4CC4C)o3)c3ccccc3n2)cc1OC (stereo not drawn) ?
TAAR1 antag: 65.3*; GPR7 antagonist: -8.9; TAAR1 agonist: 10.8; CHO parental Ca: -15.6; OX1R antag-1: 20.4; OX1R antag-2: -24.7; TAAR1 nonsel count: 21.3; TAAR1 antag conf: 41.5; Ga16 nonsel ag: 5.2; TAAR1 ag counter: 1.2

What do the screens show for `O=C(O)c1ccc(COc2ccccc2C=C2C(=O)c3ccccc3C2=O)cc1`?
TAAR1 antag: 74.6*; GPR7 antagonist: 3.0; TAAR1 agonist: 30.5; CHO parental Ca: 4.8; OX1R antag-1: 29.0; OX1R antag-2: -11.0; TAAR1 nonsel count: 36.7*; TAAR1 antag conf: 53.6*; Ga16 nonsel ag: 11.1; TAAR1 ag counter: 23.4

What do the screens show for `CC(=O)Nc1ccc(C(=O)N/N=C/c2ccccc2OCc2ccccc2)cc1`?
TAAR1 antag: 52.4*; GPR7 antagonist: -5.6; TAAR1 agonist: 13.3; CHO parental Ca: -21.9; OX1R antag-1: 17.0; OX1R antag-2: -21.5; TAAR1 nonsel count: 31.7*; TAAR1 antag conf: 41.7; Ga16 nonsel ag: 6.0; TAAR1 ag counter: 5.4

How did O=C(NCc1ccccc1)[C@H]1CCCN1C(=O)[C@H]1CCCN1C(=O)C1CCCCC1 do in these assays?
TAAR1 antag: 6.6; TAAR1 agonist: -0.6

How did COc1ccc(-c2nn3c(-c4ccc(F)cc4)nnc3s2)cc1 do in these assays?
TAAR1 antag: -4.5; GPR7 antagonist: 20.2; TAAR1 agonist: -0.9; CHO parental Ca: -6.3; OX1R antag-1: 7.7; OX1R antag-2: -13.7

What do the screens show for `CCOc1ccc(C(CC(=O)O)NC(=O)C2c3ccccc3Oc3ccccc32)cc1` (stereo not drawn)?
TAAR1 antag: 14.5; GPR7 antagonist: 7.0; TAAR1 agonist: -0.4; CHO parental Ca: 6.3; OX1R antag-1: 19.5; OX1R antag-2: -0.3

Results for C[C@H](NC(=O)c1nc[nH]c1C(=O)NCC(=O)OCc1ccccc1)C(=O)OCc1ccccc1 ?
TAAR1 antag: 70.7*; GPR7 antagonist: -2.9; TAAR1 agonist: 12.2; CHO parental Ca: -4.6; OX1R antag-1: 9.4; OX1R antag-2: -11.0; TAAR1 nonsel count: 36.3*; TAAR1 antag conf: 61.6*; Ga16 nonsel ag: 6.2; TAAR1 ag counter: 5.9

How did O=Nc1ccccn1 do in these assays?
TAAR1 antag: -24.5; TAAR1 agonist: 0.7

What do the screens show for `Cc1ccc(C(=O)Nc2ccc(C)c(S(=O)(=O)Nc3ccccc3Cl)c2)s1`?
TAAR1 antag: 68.2*; GPR7 antagonist: -13.5; TAAR1 agonist: 5.3; CHO parental Ca: -17.7; OX1R antag-1: 32.6; OX1R antag-2: -9.5; TAAR1 nonsel count: 20.4; TAAR1 antag conf: 22.6; Ga16 nonsel ag: 3.3; TAAR1 ag counter: -0.6

How did CC(=O)n1c2ccccc2c2nc3ccccc3nc21 do in these assays?
GPR7 antagonist: -5.7; CHO parental Ca: -3.6; OX1R antag-1: 5.4; OX1R antag-2: -27.7

Results for COc1ccc(N2C(=O)c3n[nH]c(C(C)C)c3C2c2ccc(F)cc2)cc1 (stereo not drawn) ?
TAAR1 antag: -18.6; TAAR1 agonist: -0.3

How did O=C(N/N=C/c1ccc(OC(=O)c2ccccc2Br)cc1)c1ccccn1 do in these assays?
TAAR1 antag: 52.0*; GPR7 antagonist: -9.2; TAAR1 agonist: 6.5; CHO parental Ca: -9.7; OX1R antag-1: 3.7; OX1R antag-2: -29.0; TAAR1 nonsel count: 29.9*; TAAR1 antag conf: 43.7; Ga16 nonsel ag: 7.3; TAAR1 ag counter: 5.0

How did CC(C)C[C@H](NC(=O)c1nc[nH]c1C(=O)NCC(=O)OCc1ccccc1)C(=O)OCc1ccccc1 do in these assays?
TAAR1 antag: 66.6*; GPR7 antagonist: 1.4; TAAR1 agonist: 11.3; CHO parental Ca: 7.6; OX1R antag-1: 2.7; OX1R antag-2: -20.8; TAAR1 nonsel count: 20.9; TAAR1 antag conf: 53.0*; Ga16 nonsel ag: 10.8; TAAR1 ag counter: 17.0

Results for FC(F)Sc1ccc(N=C2NN=C(c3ccc4c(c3)OCCO4)CS2)cc1 ?
TAAR1 antag: -3.7; GPR7 antagonist: -4.0; TAAR1 agonist: 4.0; CHO parental Ca: 4.1; OX1R antag-1: 6.5; OX1R antag-2: -1.1

What do the screens show for `Cc1ccc2nc(-c3ccccc3)cc(C(=O)N3CCN(c4ccccc4O)CC3)c2c1`?
TAAR1 antag: 66.0*; TAAR1 agonist: 12.0; CHO parental Ca: -16.2; OX1R antag-1: 3.4; OX1R antag-2: -14.5; TAAR1 nonsel count: 33.3*; TAAR1 antag conf: 50.7*; Ga16 nonsel ag: 7.6; TAAR1 ag counter: 8.2

What do the screens show for `Cc1cc(C)n(CCNC(=O)c2cc(COc3ccc4ncccc4c3)on2)n1`?
TAAR1 antag: -10.0; GPR7 antagonist: -9.3; TAAR1 agonist: 6.0; CHO parental Ca: 11.2; OX1R antag-1: 24.4; OX1R antag-2: -18.3

Results for Cc1ccc(C(C)C)c(OCc2ccc(C(=O)N/N=C/c3cccc(O)c3O)cc2)c1 ?
TAAR1 antag: 77.4*; GPR7 antagonist: -6.2; TAAR1 agonist: 1.6; CHO parental Ca: -2.1; OX1R antag-1: 10.8; OX1R antag-2: -7.4; TAAR1 nonsel count: 46.6*; TAAR1 antag conf: 80.0*; Ga16 nonsel ag: 6.8; TAAR1 ag counter: 12.1

How did C=CCn1ccc(=O)nc1SC do in these assays?
TAAR1 antag: 10.7; TAAR1 agonist: 2.1

Results for CN1C(=O)c2ccc(N3CCCC3)cc2C1=O ?
TAAR1 antag: -11.9; GPR7 antagonist: -4.2; TAAR1 agonist: 4.2; CHO parental Ca: -10.6; OX1R antag-1: 26.1; OX1R antag-2: -14.9

What do the screens show for `Cc1cccc(C(=O)OC(C)C(=O)Nc2ccc(S(=O)(=O)N3CCCC3)cc2)c1O` (stereo not drawn)?
TAAR1 antag: 68.2*; TAAR1 agonist: 14.9; CHO parental Ca: -5.7; OX1R antag-1: -0.8; OX1R antag-2: 1.2; TAAR1 nonsel count: 35.7*; TAAR1 antag conf: 55.0*; Ga16 nonsel ag: 11.7*; TAAR1 ag counter: 17.8

How did CCOC(=O)C(NCc1ccc2c(c1)OCO2)(NC(=O)CC)C(F)(F)F (stereo not drawn) do in these assays?
TAAR1 antag: -8.3; GPR7 antagonist: -5.8; TAAR1 agonist: 3.9; CHO parental Ca: -21.8; OX1R antag-1: 1.1; OX1R antag-2: -18.9

Results for O=C(Cc1ccccc1F)Nc1nc(-c2ccc(F)c(F)c2)cs1 ?
TAAR1 antag: 67.5*; GPR7 antagonist: 2.3; TAAR1 agonist: 10.7; CHO parental Ca: -3.8; OX1R antag-1: 35.0; OX1R antag-2: -10.4; TAAR1 nonsel count: 24.0*; TAAR1 antag conf: 49.5*; Ga16 nonsel ag: 10.6; TAAR1 ag counter: 14.2
